Yeast lifespan up: extends the lifespan of yeast. S. cerevisiae growth with nicotinamide, OD615; deaD strain in restrictive glucose medium. inhibition of the nicotinamide effect, % at 10 µM. actives 0.68% (n = 130,000);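 active = inhibition above a set limit, placed 3 SD over the median of all compounds, cut at about 26% in these data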;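 note: 0% = nicotinamide-treated wells and 100% = cells grown without nicotinamide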
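Assay system: DeaD-strain S. cerevisiae. Medium: CSMM-D glucose medium, restrictive. Reagent: nicotinamide, 1.5 mM, co-present with compound. Compound: 10 µM single point, 0.25% DMSO. Schedule: culture preincubation 4 h, compound exposure 48 h, both 30 °C. Detection: absorbance at 615 nm.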
Measles CPE: protection of cells from measles virus; AID 841; protection (pct of control), % at 4 µM; Measles virus-infected cells, CPE protection, absorbance; actives 1.5% (n = 140,000); in the data active = protection mostly above about 24%, no sharp cut-off; inactive = mostly below about 26%
RAM network inh: yeast RAM network inhibition; S. cerevisiae dse1pr::URA3 reporter, 5-FOA growth OD615, 2 d; analog-sensitive cbk1-as2 kinase mutant strain; inhibition, % at 50 µM; actives 1.8% (n = 190,000); AID 868;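 active = inhibition above a set limit, 3 SD over mean compound inhibition, cut at about 8.4% in these data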;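 note: 0% = DMSO-only wells with no growth and 100% = 10 µM 1-NA-PP1 full growth; inhibition rescues growth on 5-FOA so higher OD means more RAM inhibition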
SDO1 yeast rescue: compounds rescuing growth of sdo1-depleted yeast, bone marrow failure model. actives 0.21% (n = 140,000). S. cerevisiae sdo1-depleted JHY4D growth rescue, OD600 30 h; stronger effect = higher value; pdr5 snq2 efflux-pump mutant strain. AID 817. z-score at 10 µM;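 active = z-score above 3 at both the 24 hr and the 30 hr optical density reads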;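 note: z-score against mean and SD of all compound wells on the same plate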
BB579 growth dn: yeast BB579 growth reduction in restrictive medium; S. cerevisiae BB579 growth, OD615, 48 h; inhibition, % at 10 µM; actives 0.51% (n = 140,000);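 active = inhibition above a set limit, 3 SD over the mean compound inhibition, cut at about 44% in these data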
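Material: Saccharomyces cerevisiae DeaD strain BB579, replicative lifespan model yeast; buffer or medium: CSMM-D restrictive synthetic medium containing dextrose (glucose); compound: 10 µM single dose, DMSO 0.25%; timing: 48 h compound exposure at 30 °C after 4 h preincubation; signal: turbidity as optical density at 615 nm; benchmarks: positive control amphotericin B 10 µg/mL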
* = called active by the depositor; . = no result shown. Most compounds without a hit are left out; they make up all but 3.8% or so of the library.

SMILES	Yeast lifespan up	Measles CPE	RAM network inh	SDO1 yeast rescue	BB579 growth dn
Cc1nn(Cc2ccccc2)c(C)c1C(=O)OCC(=O)c1cc(C)n(C2CC2)c1C	-16	0	9.1*	-1.2	-29
O=c1c(Cl)c(Cl)cnn1Cc1nnc(-c2ccc(Cl)cc2)o1	.	.	4	.	.
CCOc1ccccc1N(C(=O)Cn1nnnc1-c1ccc(C)o1)C(CC)C(=O)NC(C)(C)C (stereo not given)	-1	39*	2	-0.02	-32
O=C(NCc1ccccc1)C1=C[C@@H](c2ccc(Br)cc2)C[C@@H](OCc2ccc(CO)cc2)O1	.	.	8.8*	.	.
O=[N+]([O-])c1ccc(N(c2ccccc2)c2ccccc2)cc1	-23	3	10*	-1.1	-13
COC(=O)c1ccccc1NC(=O)c1cc2ncc(Br)cn2n1	-10	6	1	0.86	-25
CC(C(=O)Nc1ccccc1Sc1ccccc1)N(c1ccccc1)S(C)(=O)=O (stereo not given)	26	14	8.4*	-0.36	-27
Cc1ccc(NC(=O)CN2C(=O)N/C(=C/c3ccc(N4CCOCC4)cc3)C2=O)cc1	9	1	8.8*	-0.3	-25
Cc1cc(SCC(=O)c2cc3ccccc3o2)nc2ccccc12	-8	8	11*	-1.2	-33
COc1ccccc1-n1c(SCC(=O)Nc2cccc(C)c2)nc2c(c1=O)SCC2	-10	47*	4	-0.16	5
CCc1cccc(C)c1NC(=O)c1cc(C)oc1C	-6	11	-1	-0.84	-25
CNC(=S)N1N=C(c2ccc(Br)cc2)CC1c1ccc(OC)cc1 (stereo not given)	10	16	3	-0.91	-19
O=C(CSc1ccc2c(c1)OCCO2)NCCc1ccc(Cl)cc1Cl	-1	17	8.4*	-0.17	-17
Cc1[nH]nc(SCC(=O)NCc2ccc(Cl)cc2)c1[N+](=O)[O-]	2	20	4	0.66	-26
Cc1cc(C(=O)N/N=C/c2cccnc2)cs1	2	8	1	1.4	-31
Cn1cc(C(=O)N/N=C/C2=C(N3CCOCC3)C(=C\c3ccccc3)/CC2)ccc1=O	3	6	-1	-0.22	-32
O=C(/C=C/c1ccccc1)CC(O)(c1ccccc1)C(F)(F)F (stereo not given)	35*	5	3	-2	-27
CC1CC1C(=O)Nc1nc(-c2ccc(Cl)s2)cs1 (stereo not given)	.	.	4	.	.
Cc1cccc(NC(=O)C2C3C=CC(C4CC34)C2C(=O)O)c1 (stereo not given)	.	49*	-1	0.54	-17
COc1ccc(/C=C/C(=O)Nc2c(C)nn(C)c2C)cc1COc1ccc(Cl)cc1Br	.	11	1	-1.5	-28
COc1ccc(NC(=O)Cc2ccccc2)cc1	.	6	0	0.79	-19
COc1cccc(/C=C/C(=O)OCC(=O)Nc2ccc(Cl)c(S(=O)(=O)N(C)C)c2)c1	.	.	8.5*	.	.
O=C(NC(=S)Nc1cccc(Cl)c1N1CCCCC1)c1ccco1	18	4	9.7*	-1.6	-29
COc1cc(/C=N/OCC(=O)Nc2ccc(OC(F)F)cc2)ccc1OCc1ccccc1	1	22	8.4*	-0.53	-40
O=C(COC(=O)CCC1CCCC1)Nc1ccc(Cl)cc1F	3	3	3	-0.73	-21
SMILES	Yeast lifespan up	Measles CPE	RAM network inh	SDO1 yeast rescue	BB579 growth dn
NNC(=O)c1cccc(O)c1	-2	6	1	0.79	-34
CNC(=S)N(Cc1ccc(OC)cc1)C1CC(=O)N(c2ccc(OC)cc2)C1=O (stereo not given)	.	15	10*	-0.54	-27
Cc1[nH]n(-c2ncc(-c3ccc(Cl)cc3)s2)c(=O)c1C(c1ccc(Cl)cc1)C(C#N)C#N (stereo not given)	8	1	8.6*	-0.91	-9
N#CCCn1nc(-c2ccccc2)cc1Nc1ccccc1NC(=O)C(F)(F)F	0	6	4	0.43	-35
O=C(NNc1nc2cc3c(cc2s1)OCCO3)c1ccccc1	.	.	0	.	.
CCOc1ccc(Nc2nc(Cc3nnc(SCC(=O)c4ccc(C)c(C)c4)o3)cs2)cc1	3	4	7	-0.12	-86
Cc1nc2sc3c(c2c(=O)o1)CC(C)(C)OC3	32*	21	1	2.4	-16
COC(=O)c1nc2cc(C)ccn2c1F	-7	14	2	-0.02	-2
COc1ccc2[nH]c(=O)c(CN(C(=O)C3CCCO3)c3ccc(C)cc3)cc2c1 (stereo not given)	-12	23	2	1.5	-14
CCC(=O)Nc1cccc(-c2cnc3ccccc3n2)c1	-12	40*	1	-0.31	-34
CC(C)Cc1cc(C(=O)Nc2sc3c(c2C#N)CCCC3)no1	-3	35	9.9*	-0.2	-34
O=C(Cc1ccc(F)cc1)Nc1nnc(SCC(=O)NC2CCCC2)s1	.	.	5	.	.
O=C(Nc1cc(C(F)(F)F)ccc1N1CCOCC1)C1Cc2ccccc2CN1C(=O)c1ccco1 (stereo not given)	-6	6	3	0.24	-11
Cc1cc(C)c2oc(C(=O)Nc3ccc(S(=O)(=O)N4CCCC(C)C4)cc3)cc(=O)c2c1 (stereo not given)	-6	14	9.2*	-0.92	-27
CCCn1c(N)c(C(=O)COc2ccc(Br)cc2F)c(=O)n(C)c1=O	.	.	3	.	.
CC(C)(C)NC(=O)C(OC(=O)c1cccs1)c1ccc(C#N)cc1 (stereo not given)	.	.	5	.	.
C=CCN=c1scc(-c2ccccc2)n1/N=C/c1ccccn1	-5	50*	0	-1.5	5
COc1ccc(N2C(=O)CC2(C#N)c2ccc(OCc3ccccc3)cc2)cc1 (stereo not given)	5	5	11*	-1.1	-23
Cc1ccc(NC(=O)CN2C(=O)N/C(=C/c3ccc(C)o3)C2=O)cc1	-17	4	1	-0.59	-55
CCCn1nc(C(=O)Nc2cccc(C(=O)OC)c2)c2ccccc2c1=O	-19	9	8.9*	-0.4	-28
O=C1c2ccccc2C(=O)N1c1ncc(Cc2ccc(Cl)cc2)s1	47*	5	5	-0.28	-2
CC(C)CNC(=O)c1ccc(COc2ccc(Cl)cc2Cl)o1	-29	4	2	-1.5	6
Cc1csc(NC(=O)Cc2coc3cc(C)c(C(C)C)cc23)n1	-18	55	2	-2.5	83*
Cc1cc(C)c(C#N)c(SCc2nnc(-c3ccccc3[N+](=O)[O-])o2)n1	.	.	11*	.	.
Cc1nc2sc3c(c2c(=O)o1)CCC3	-9	6	0	-0.09	-38
SMILES	Yeast lifespan up	Measles CPE	RAM network inh	SDO1 yeast rescue	BB579 growth dn
O=C(Nc1ccc(Cl)c([N+](=O)[O-])c1)C(NCCCO)c1ccccc1 (stereo not given)	-5	2	3	-0.34	-12
Cc1ccc(Nc2nc(N)nc(CSc3nc4ccccc4s3)n2)cc1	-20	4	9.8*	-1.8	-71
Cc1ccccc1C(=O)NNC(=O)c1ccc(Br)cc1	.	.	-1	.	.
COC(=O)CCCC(=O)N1CCCC(CNS(=O)(=O)c2ccc(OC)cc2)C1 (stereo not given)	.	.	1	.	.
O=C1OC(c2ccco2)=N/C1=C\c1ccc(-c2cccc(C(F)(F)F)c2)o1	2	27	6	-1.2	-11
O=C(O)C1C2C=CC(C3CC23)C1C(=O)O (stereo not given)	.	5	2	-0.23	-1
N#CC(C#N)=Cc1cc2ccccc2nc1N1CCCCC1	36*	3	1	-1.8	-24
CC(Sc1nc(-c2ccc(F)cc2)cs1)C(=O)Nc1ccc(Cl)cn1 (stereo not given)	2	0	10*	0.81	-26

Screening data from PubChem BioAssay.
